MPTP inh – mitochondrial permeability transition pore inhibitors, primary screen, biochemical, isolated mouse mitochondria, absorbance; Ca2+ swelling absorbance, 30 min; 360,000 compounds, 1.4% hits; AID 602449, 2012; inhibition, % at 10 µM;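 active = inhibition of 50% or more, scaled per plate between neutral and stimulator controls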
MC4R antagonist – MC4R antagonists of cAMP signaling, primary screen, cell-based, TR-FRET, antagonist arm of biased-ligand search | Melanocortin receptor 4 (Homo sapiens), P32245 | MC4R-expressing cells, MTII-stimulated cAMP, LANCE TR-FRET | inhibition, % at 6.5 µM | 360,000 compounds, 0.48% hits | AID 540295, 2011;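 active = inhibition above its plate's cutoff, the mean of tested wells on that plate plus 3 SD, cut at about 29% in these data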
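system = U2OS cells with stable human MC4R expression | also added = Melanotan II challenge after compound preincubation | dosing = one concentration, 6.5 µM nominal | incubation = compound 30 min, challenge 1 h, detection 1 h | measured by = TR-FRET with Eu-cAMP and labeled anti-cAMP, 671 nm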
SMARCA2 act – SMARCA2 (BRM) function activators, primary screen, cell-based, luminescence, high throughput; MG213 cells, MMTV-luciferase reporter, dexamethasone, overnight; activation, % at 9.1 µM; 370,000 compounds, 1% hits; in the data active = activation above about 7.8%
MC4R barr agon – MC4R agonists recruiting beta-arrestin, primary screen, cell-based, luminescence, agonist arm of biased-ligand search; 360,000 compounds, 0.98% hits; U2OS MC4R beta-arrestin complementation; percent of melanotan II response, DMSO zero; Melanocortin receptor 4 (Homo sapiens), P32245; activation, % at 8.9 µM;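 active = activation above a per-plate cutoff, the mean activation of sample wells on that plate plus 3 SD, cut at about 8% in these data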
ATG4B inh – ATG4B protease inhibitors, primary screen, biochemical, fluorescence, uHTS | Cysteine protease ATG4B (Homo sapiens), Q9Y4P1 | ATG4B cleavage of LC3-PLA2, NBD-HPC fluorescence, 1 h | inhibition, % at 8.33 µM | 340,000 compounds, 0.51% hits | AID 504462, 2011; in the data active = inhibition above about 40%
Target sequence (Q9Y4P1 whole entry, looked up): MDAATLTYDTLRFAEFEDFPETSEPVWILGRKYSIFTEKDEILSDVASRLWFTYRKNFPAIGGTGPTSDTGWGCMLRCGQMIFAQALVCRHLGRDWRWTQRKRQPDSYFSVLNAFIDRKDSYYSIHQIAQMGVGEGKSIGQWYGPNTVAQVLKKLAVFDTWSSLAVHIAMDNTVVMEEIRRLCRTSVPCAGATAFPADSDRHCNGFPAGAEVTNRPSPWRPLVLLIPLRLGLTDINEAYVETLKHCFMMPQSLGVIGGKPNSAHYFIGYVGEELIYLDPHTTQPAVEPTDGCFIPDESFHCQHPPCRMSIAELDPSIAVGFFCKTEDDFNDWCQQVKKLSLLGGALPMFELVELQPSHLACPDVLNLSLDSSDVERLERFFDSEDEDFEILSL
Numbers stand for hits; 0 = inactive; - = no result given. This is a sample that favours compounds with a hit; in the whole collection about 4.1% have one here.

SMILES	MPTP inh	MC4R antagonist	SMARCA2 act	MC4R barr agon	ATG4B inh
Cc1cc(NC(=O)Nc2ccc(Cl)cc2)n(C)n1	0	0	0	0	0
COc1ccccc1-c1cc(C(=O)N2CCCc3ccccc32)no1	0	0	0	0	0
COc1ccc(C(=O)c2sc(Nc3ccccc3)nc2N)cc1	0	0	0	0	0
Cc1ccc(NC(=O)CCn2c(=S)oc3ccccc32)cc1F	0	0	0	8.3	0
O=C(CCc1ccccc1)N=C1SC2CS(=O)(=O)CC2N1Cc1ccccc1 (stereo not given)	0	0	0	8.9	0
N/C(Cc1ccc(Cl)cc1)=N\OC(=O)c1ccc2ccccc2c1	0	0	0	9.2	0
CC(=O)N1CCN(C(=O)CCc2nc3ccccc3c(=O)[nH]2)CC1	0	0	0	0	0
Cc1cccc2c1NC(=O)C2(c1ccc(O)cc1)c1ccc(O)cc1	0	0	0	87	0
C[C@H]1O[C@@H](O[C@H]2[C@@H](O)C[C@H](O[C@H]3[C@@H](O)C[C@H](O[C@H]4CC[C@@]5(C)[C@H](CC[C@@H]6[C@@H]5C[C@@H](O)[C@]5(C)[C@@H](C7=CC(=O)OC7)CC[C@]65O)C4)O[C@@H]3C)O[C@@H]2C)C[C@H](O)[C@@H]1O	-	0	0	39	0
COC(=O)[C@@]12CCCCC3=C1N(CCC3)C(=O)[C@H]2CC(=O)NCc1ccc(C)o1	-	-	0	-	-
Cc1ccc(C(=O)CSc2nnc(-c3c[nH]c4ccccc34)o2)cc1	0	0	0	8.2	0
c1ccc2c(c1)[nH]c1c3ccccc3sc21	0	0	0	8.3	0
Cc1cc(C)cc(NC(=O)COc2coc(CN3CCc4ccccc43)cc2=O)c1	0	0	0	9.2	0
COc1ccc(OC)c(Nc2nc(-c3ccncc3)nc3ccccc23)c1	0	0	0	12.6	0
CCn1c(NC(=O)c2ccco2)c(-c2ccccc2Cl)c(=O)c2ccccc21	0	0	8.0	0	0
CCCc1cc(=O)oc2cc(OCC(=O)NCCCn3ccnc3)ccc12	0	0	0	0	0
O=C(CSc1ccccc1)Nc1nc2ccccc2[nH]1	0	0	0	0	0
CC(C)CN=Cc1c(O)c([N+](=O)[O-])cc2oc3c(c12)CCCC3	0	0	0	0	0
COC(=O)CCC(C)C1CCC2C3CCC4CC(O)CCC4(C)C3CC(O)C12C (stereo not given)	0	0	0	9.6	0
COc1cc2[nH]c3c(N4CCN(c5ccc(Cl)cc5)CC4)ncnc3c2cc1OC	0	0	0	12	0
Cc1ccc(/C(N)=N/OC(=O)c2ccc(F)cc2)cc1	0	0	7.8	0	0
COCCn1c(C)cc(C(=O)COC(=O)c2ccc(Br)o2)c1C	0	0	0	0	0
Nc1c(C(=O)N2CCCCC2)sc2nc3c(cc12)CCCC3	0	0	0	0	0
Oc1cccc(N2CCN(c3cccc(O)c3)CC2)c1	-	-	7.8	-	-
CCOC(=O)[C@@]12CN(C(=O)OC(C)(C)C)CC=C1N(Cc1ccc(OC)cc1)C(=O)[C@H]2CC(=O)NCc1cccc(C(F)(F)F)c1	-	-	0	-	-
SMILES	MPTP inh	MC4R antagonist	SMARCA2 act	MC4R barr agon	ATG4B inh
CC(=O)c1ccc(NC(=S)NN2C(C)CCCC2C)cc1 (stereo not given)	0	0	0	0	0
N#C/C(=C\c1cc(Cl)ccc1O)C(=O)NC1CCCCC1	0	0	-	0	0
COc1ccc(NC(=O)c2ccc(-c3ccc(OC)cc3)s2)cc1	0	0	0	8.5	0
O=C(/C=C/c1ccco1)NC(=S)Nc1ccc(N2CCOCC2)c(Cl)c1	0	0	0	22	0
Cc1[nH]nc2c1C(CC(C)C)C(C#N)=C(N)O2 (stereo not given)	0	0	0	0	0
O=C(NCCc1ccccc1)OCc1cn(Cc2ccccc2Cl)nn1	-	-	0	-	-
Cc1cccc2c(N)c3c(nc12)CCCC3 (tested in a mixture with another compound)	0	0	0	0	0
COc1ccc(NC(=O)NCCCN2CCN(c3ccc(F)cc3)CC2)cc1OC	-	-	0	-	-
COc1ccc(-c2ccc3c(n2)CCCN3S(=O)(=O)c2cccs2)cc1	-	-	0	-	-
Cc1ccc2nc(-c3ccc(NC(=O)Cc4cccs4)cc3)[nH]c2c1	0	0	0	9.4	0
Cc1sc(NC(=O)CSc2nnc3scc(-c4ccccc4)n23)c(C#N)c1C	0	0	0	15.7	0
COC(=O)c1cccc(Cn2ccc3ccc(-c4ccc5ccn(C(=O)c6ccc(C)cc6)c5c4)cc32)c1	-	-	0	-	-
O=S(=O)(c1ccc(NC(=S)Nc2ccc3c(c2)OCO3)cc1)N1CCOCC1	0	0	0	0	0
CC(C)c1ccc(NC2CCCN(C(=O)CCN3CCCCC3=O)C2)cc1 (stereo not given)	0	0	0	0	0
CCc1ccc(NC(=S)NC2CCN(Cc3ccccc3)CC2)cc1	0	0	0	0	0
O=C(COc1ccccc1Br)Nc1ccccc1C(F)(F)F	0	0	0	9.4	0
CC(C)(C)OC(=O)NCc1ccc(CNC(=O)c2[nH]cnc2C(=O)Nc2ccccc2F)cc1	0	0	0	9.3	-
CCC(C)CNC(=O)CN1C(=O)C2CCCCN2C(=O)c2ccccc21 (stereo not given)	-	-	0	-	-
O=C(CCCOc1ccccc1)Nc1ccc(Br)cc1	0	0	0	8.6	0
CC(C)(C)C(=O)OCc1nc(-c2ccc(F)cc2)cs1	0	0	7.9	0	0
Cc1cc(C)cc(NC(=S)N2CCC(c3nc4ccccc4s3)CC2)c1	0	0	0	8.5	0
Cc1nc2ccc(NC(=O)c3ccc(F)cc3F)cc2c(=O)[nH]1	-	-	0	-	-
O=C(CSc1ccc(Cl)cc1)Nc1ccc(N2CCN(C(=O)c3ccc(Cl)cc3)CC2)cc1	0	0	0	14.0	0
Nc1nnnn1/N=C/c1ccccc1OCc1ccc(Cl)cc1	0	0	0	8.3	0
O=C(N/N=C\c1cn[nH]c1-c1ccc(Cl)cc1)c1cccs1	0	0	0	8.8	0
SMILES	MPTP inh	MC4R antagonist	SMARCA2 act	MC4R barr agon	ATG4B inh
O=C(NCCc1ccccc1Cl)[C@@H]1CCCN1C(=O)[C@@H](NC(=O)N1CCOCC1)c1ccccc1	-	-	0	-	-
O=C(CNc1ccc(C(F)(F)F)cc1)Nc1cccc(S(=O)(=O)N2CCCC2)c1	0	0	0	0	0
CC(C)(C)OC(=O)N1CCC[C@@H]1C(=O)N1CCC[C@H]1C(=O)NCc1ccccc1	-	-	0	-	-
Cc1ccc(S(=O)(=O)Cc2cc(F)c([N+](=O)[O-])cc2[N+](=O)[O-])cc1	0	30.6	-	0	0
Cc1cccnc1NS(=O)(=O)c1ccccc1	0	0	7.9	0	-
Cc1ccc(-c2nc3sc4c(N)ncnc4c3c3c2CCCC3)cc1	0	0	0	8.4	0
CCOC(=O)Cc1cc(-c2ccc(O)cc2)nc2ccc3ccccc3c12	0	0	0	8.4	0
CCCc1cc(=O)oc2cc(OC(C)C(=O)NCCCn3ccnc3)ccc12 (stereo not given)	0	0	7.9	0	0
